Data set [1] has as its system Homo sapiens. Description: Tmax in HIV-1 infected patient assessed as beta-D-dioxolane guanosine level at 500 mg, po bid on day 10 by LC-MS/MS analysis. The format is ADME, organism-based. The conditions noted are these: in vivo. Put shortly:
(§1)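 Treatment-naive Hispanic HIV-1-infected adults (≥5,000 RNA copies/ml, CD4 ≥200 cells/mm3). Blood drawn after first dose on day 1 (0–12 h) and after last dose on day 10 (0–48 h) into DCF-containing EDTA tubes to block ex vivo deamination, centrifuged, plasma stored −80°C. Methanol extraction with internal standard, LC-MS/MS (linear 2–3,000 ng ml−1 for AMDX and DXG). Noncompartmental analysis assuming extravascular input; geometric means reported.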

In data set [2] the test system is Homo sapiens. Description: AUC (0 to 12 hrs) in HIV-1 infected patient assessed as beta-D-dioxolane guanosine level at 500 mg, po bid on day 10 coadministered with 300 mg, po bid zidovudine by LC-MS/MS analysis. The data set is classed as ADME, organism-based, Plasma. The arrangement: time < 12 hr, dose 500 mg, route oral. The conditions noted are these: in vivo. Put shortly:
(§2)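 Untreated Hispanic HIV-1-infected adults (viral load ≥5,000 copies/ml, CD4 ≥200 cells/mm3). Blood was drawn into DCF-containing EDTA tubes on day 1 (0–12 h) and on day 10 (0–48 h post last dose), then stored at −80°C. Plasma was methanol-extracted with an internal standard and run by LC-MS/MS (2–3,000 ng/ml AMDX/DXG; 2–5,000 ng/ml ZDV). Noncompartmental analysis assumed extravascular input; τ = 12 h; geometric means reported; accumulation was taken as AUCτ day 10/day 1.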

In data set [3] the test system is Homo sapiens. Description: Ratio of AUC (0 to 12 hrs) in HIV-1 infected patient assessed as beta-D-dioxolane guanosine level at 500 mg, po bid on day 10 coadministered with 200 mg, po bid zidovudine to AUC (0 to 12 hrs) in HIV-1 infected patient assessed as beta-D-dioxolane guanosine level at 500 mg, po bid on day 1 coadministered with 200 mg, po bid zidovudine. The format is ADME, organism-based. The conditions noted are these: in vivo. Put shortly:
as §2

Data set [4] concerns Homo sapiens. Description: AUC (0 to 12 hrs) in HIV-1 infected patient assessed as beta-D-dioxolane guanosine level at 500 mg, po bid on day 10 coadministered with 200 mg, po bid zidovudine by LC-MS/MS analysis. The data set is classed as ADME, organism-based, Plasma. The arrangement: time < 12 hr, dose 500 mg, route oral. The conditions noted are these: in vivo. Put shortly: as §2

Data set [5] concerns Homo sapiens. Description: Cmax in HIV-1 infected patient assessed as beta-D-dioxolane guanosine level at 500 mg, po bid on day 1 by LC-MS/MS analysis. The format is ADME, organism-based. The conditions noted are these: in vivo. The arrangement: dose 500 mg, route oral. Put shortly: as §2
Data set [6] deals with Homo sapiens. Description: Half life in HIV-1 infected patient assessed as beta-D-dioxolane guanosine level at 500 mg, po bid on day 10 coadministered with 300 mg, po bid zidovudine by LC-MS/MS analysis. The format is ADME, organism-based. The conditions noted are these: in vivo. Put shortly: as §2
Data set [7] concerns Homo sapiens. Description: Cmax in HIV-1 infected patient assessed as beta-D-dioxolane guanosine level at 500 mg, po bid on day 10 coadministered with 300 mg, po bid zidovudine by LC-MS/MS analysis. The format is ADME, organism-based. The arrangement: dose 500 mg, route oral. The conditions noted are these: in vivo. The procedure, abridged: as §2
The test system of data set [8] is Homo sapiens. Description: Half life in HIV-1 infected patient assessed as beta-D-dioxolane guanosine level at 500 mg, po bid on day 10 coadministered with 200 mg, po bid zidovudine by LC-MS/MS analysis. The format is ADME, organism-based. The conditions noted are these: in vivo. The procedure, abridged:
as §2

Data set [9] can be described thus: Drug level in HIV-1 infected patient urine assessed as beta-D-dioxolane guanosine level at 500 mg, po bid on day 10 coadministered with 200 mg, po bid zidovudine by LC-MS/MS analysis. The format is ADME, organism-based. The conditions noted are these: human, in vivo. The procedure, abridged:
(§3)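 At steady state (day 10), urine collected over one 12-h dose interval was analyzed by LC-MS/MS for AMDX, DXG, ZDV and ZDV-5′-O-glucuronide. Samples were diluted 100-fold, and the assay was linear from 1 to 500 μg/ml. Results are expressed as percentage of the dose recovered as each analyte (geometric means). Subjects were untreated HIV-1-infected adults.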

Data set [10] deals with Homo sapiens. Description: Apparent oral clearance in HIV-1 infected patient assessed as beta-D-dioxolane guanosine level at 500 mg, po bid on day 10 by LC-MS/MS analysis. The format is ADME, organism-based. The conditions noted are these: in vivo. Put shortly: as §2
Data set [11] concerns Homo sapiens. Description: Tmax in HIV-1 infected patient assessed as beta-D-dioxolane guanosine level at 500 mg, po bid on day 10 coadministered with 300 mg, po bid zidovudine by LC-MS/MS analysis. The conditions noted are these: in vivo. The data set is classed as ADME, organism-based. Put shortly:
as §1

The subject of data set [12] is Homo sapiens. Description: Apparent oral clearance in HIV-1 infected patient assessed as beta-D-dioxolane guanosine level at 500 mg, po bid on day 10 coadministered with 300 mg, po bid zidovudine by LC-MS/MS analysis. The conditions noted are these: in vivo. The data set is classed as ADME, organism-based. Put shortly:
as §2

The nature of data set [13]: Drug level in HIV-1 infected patient urine assessed as beta-D-dioxolane guanosine level at 500 mg, po bid on day 10 by LC-MS/MS analysis. The data set is classed as ADME, organism-based. The conditions noted are these: human, in vivo. The procedure, abridged:
as §3

Data set [14] concerns Homo sapiens. Description: Half life in HIV-1 infected patient assessed as beta-D-dioxolane guanosine level at 500 mg, po bid on day 1 by LC-MS/MS analysis. The conditions noted are these: in vivo. The data set is classed as ADME, organism-based. Put shortly: as §2
Data set [15] deals with Homo sapiens. Description: Half life in HIV-1 infected patient assessed as beta-D-dioxolane guanosine level at 500 mg, po bid on day 10 by LC-MS/MS analysis. The data set is classed as ADME, organism-based. The conditions noted are these: in vivo. Put shortly: as §2
Data set [16] deals with Homo sapiens. Description: Apparent oral clearance in HIV-1 infected patient assessed as beta-D-dioxolane guanosine level at 500 mg, po bid on day 10 coadministered with 200 mg, po bid zidovudine by LC-MS/MS analysis. The data set is classed as ADME, organism-based. The conditions noted are these: in vivo. Put shortly:
as §2

Data set [17] has as its system Homo sapiens. Description: Cmax in HIV-1 infected patient assessed as beta-D-dioxolane guanosine level at 500 mg, po bid on day 10 coadministered with 200 mg, po bid zidovudine by LC-MS/MS analysis. The conditions noted are these: in vivo. Set-up: dose 500 mg, route oral. The data set is classed as ADME, organism-based. Put shortly:
as §2

Data set [18] deals with Homo sapiens. Description: Ratio of AUC (0 to 12 hrs) in HIV-1 infected patient assessed as beta-D-dioxolane guanosine level at 500 mg, po bid on day 10 to AUC (0 to 12 hrs) in HIV-1 infected patient assessed as beta-D-dioxolane guanosine level at 500 mg, po bid on day 1. The conditions noted are these: in vivo. The data set is classed as ADME, organism-based. Put shortly:
as §2

The subject of data set [19] is Homo sapiens. Description: AUC (0 to 12 hrs) in HIV-1 infected patient assessed as beta-D-dioxolane guanosine level at 500 mg, po bid on day 10 by LC-MS/MS analysis. The format is ADME, organism-based, Plasma. Set-up: dose 500 mg, time < 12 hr, route oral. The conditions noted are these: in vivo. Put shortly: as §2
Data set [20] relates to Homo sapiens. Description: Tmax in HIV-1 infected patient assessed as beta-D-dioxolane guanosine level at 500 mg, po bid on day 10 coadministered with 200 mg, po bid zidovudine by LC-MS/MS analysis. The format is ADME, organism-based. The conditions noted are these: in vivo. The procedure, abridged:
as §1

Data set [21] relates to Homo sapiens. Description: Ratio of AUC (0 to 12 hrs) in HIV-1 infected patient assessed as beta-D-dioxolane guanosine level at 500 mg, po bid on day 10 coadministered with 300 mg, po bid zidovudine to AUC (0 to 12 hrs) in HIV-1 infected patient assessed as beta-D-dioxolane guanosine level at 500 mg, po bid on day 1 coadministered with 300 mg, po bid zidovudine. The data set is classed as ADME, organism-based. The conditions noted are these: in vivo. Put shortly: as §2

Data set [22] can be described thus: Drug level in HIV-1 infected patient urine assessed as beta-D-dioxolane guanosine level at 500 mg, po bid on day 10 coadministered with 300 mg, po bid zidovudine by LC-MS/MS analysis. The data set is classed as ADME, organism-based. The conditions noted are these: human, in vivo. The procedure, abridged:
as §3

Data set [23] deals with Homo sapiens. Description: Cmax in HIV-1 infected patient assessed as beta-D-dioxolane guanosine level at 500 mg, po bid on day 10 by LC-MS/MS analysis. The data set is classed as ADME, organism-based. The conditions noted are these: in vivo. The arrangement: dose 500 mg, route oral. The procedure, abridged:
as §2

With `Nc1nc2c(ncn2[C@H]2CO[C@@H](CO)O2)c(=O)[nH]1`, the Tmax in data set [1] was 1.3 h; in data set [11], 1.8 h; in data set [20], 1.5 h. In addition, the values for the AUC in [2], in data set [4] and in [19] were 7658 ng·h/mL, 6225 ng·h/mL and 6834 ng·h/mL, respectively. Besides, the “Ratio AUC” value in data set [3] is 0.91; in [18], 1.18; in data set [21], 1.19. The Cmax worked out at 1272 ng/mL in data set [5], 1908 ng/mL in data set [7], 1315 ng/mL in data set [17] and 1545 ng/mL in [23]. Moreover, the t1/2 stood at 14.8 h in [6], 14.7 h in [8], 2.5 h in data set [14] and 17.6 h in data set [15]. Moreover, the Drug uptake in data set [9] is 26.2%; in data set [13] it was 25.3%; in [22], 27.7%. Moreover, the CL/F was determined as 14.7 mL/min/kg in data set [10], 15.2 mL/min/kg in data set [12] and 15.8 mL/min/kg in data set [16].

Usually Tmax stands for the time at which the peak concentration occurs. The AUC is concentration integrated over time. In general, Cmax refers to the highest concentration seen after dosing. As a reminder, the CL/F is clearance divided by bioavailability, as obtained after extravascular dosing.
